How the values were obtained:
[1] = target: T1, Dual specificity tyrosine-phosphorylation-regulated kinase 3 (Homo sapiens) (UniProt O43781); test: Inhibition of human recombinant DYRK3 at 40 nM related to control ULK1
T1 sequence (whole entry): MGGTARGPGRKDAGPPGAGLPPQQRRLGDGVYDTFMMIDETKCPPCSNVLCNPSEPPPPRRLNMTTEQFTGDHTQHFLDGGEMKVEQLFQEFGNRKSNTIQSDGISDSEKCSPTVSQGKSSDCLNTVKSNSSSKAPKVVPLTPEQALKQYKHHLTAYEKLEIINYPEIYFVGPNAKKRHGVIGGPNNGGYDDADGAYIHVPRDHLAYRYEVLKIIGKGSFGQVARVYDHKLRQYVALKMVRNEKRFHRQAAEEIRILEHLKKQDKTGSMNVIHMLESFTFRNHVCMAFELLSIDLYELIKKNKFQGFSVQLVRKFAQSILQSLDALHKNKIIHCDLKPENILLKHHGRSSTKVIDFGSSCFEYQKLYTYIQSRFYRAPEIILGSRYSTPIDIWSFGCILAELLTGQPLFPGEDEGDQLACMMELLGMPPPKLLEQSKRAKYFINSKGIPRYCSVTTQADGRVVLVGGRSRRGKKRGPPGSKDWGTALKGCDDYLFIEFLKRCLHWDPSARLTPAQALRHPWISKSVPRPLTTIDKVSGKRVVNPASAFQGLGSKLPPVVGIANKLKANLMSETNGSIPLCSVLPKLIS

[2] = target: T2, Serine/threonine-protein kinase Nek2 (Homo sapiens) (UniProt P51955); test: Inhibition of human recombinant NEK2 at 40 nM related to control ULK1
T2 sequence (whole entry): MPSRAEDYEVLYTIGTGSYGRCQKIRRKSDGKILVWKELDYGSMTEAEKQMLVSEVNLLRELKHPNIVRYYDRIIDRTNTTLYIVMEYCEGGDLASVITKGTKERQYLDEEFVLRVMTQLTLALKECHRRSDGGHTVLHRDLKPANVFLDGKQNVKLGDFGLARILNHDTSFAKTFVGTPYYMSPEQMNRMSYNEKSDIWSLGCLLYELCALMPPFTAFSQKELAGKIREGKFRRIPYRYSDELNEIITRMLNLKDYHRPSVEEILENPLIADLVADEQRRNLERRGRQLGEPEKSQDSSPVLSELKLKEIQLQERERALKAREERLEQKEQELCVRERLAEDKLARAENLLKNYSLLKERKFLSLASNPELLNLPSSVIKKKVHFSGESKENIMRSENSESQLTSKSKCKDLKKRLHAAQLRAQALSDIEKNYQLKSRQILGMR

[3] = target: T3, Serine/threonine-protein kinase DCLK3 (Homo sapiens) (UniProt Q9C098); test: Inhibition of human recombinant DCAMKL3 at 40 nM related to control ULK1
T3 sequence (whole entry): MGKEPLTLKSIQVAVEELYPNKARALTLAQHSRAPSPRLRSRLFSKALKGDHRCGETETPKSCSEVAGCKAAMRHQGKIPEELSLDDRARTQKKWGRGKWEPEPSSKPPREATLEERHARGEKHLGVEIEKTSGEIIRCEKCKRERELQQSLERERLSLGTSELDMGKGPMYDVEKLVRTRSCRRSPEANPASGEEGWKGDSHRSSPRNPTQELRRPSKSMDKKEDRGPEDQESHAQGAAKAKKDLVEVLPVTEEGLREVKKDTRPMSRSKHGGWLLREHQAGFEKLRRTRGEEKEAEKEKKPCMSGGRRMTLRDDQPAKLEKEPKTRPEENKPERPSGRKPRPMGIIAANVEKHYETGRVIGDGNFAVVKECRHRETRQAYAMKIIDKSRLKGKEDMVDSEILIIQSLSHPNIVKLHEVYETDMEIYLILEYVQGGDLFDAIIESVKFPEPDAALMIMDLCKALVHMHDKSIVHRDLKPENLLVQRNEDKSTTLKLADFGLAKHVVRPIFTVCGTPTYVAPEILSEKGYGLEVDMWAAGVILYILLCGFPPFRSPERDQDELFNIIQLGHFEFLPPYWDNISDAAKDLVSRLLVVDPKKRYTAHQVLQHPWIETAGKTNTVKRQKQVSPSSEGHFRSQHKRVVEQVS

[4] = target: Cyclin-dependent kinase 12 (Homo sapiens) (UniProt Q9NYV4); test: Inhibition of human recombinant CRK7 at 40 nM related to control ULK1
[5] = target: RAC-gamma serine/threonine-protein kinase (Homo sapiens) (UniProt Q9Y243); test: Inhibition of human recombinant AKT3 at 40 nM in presence of ATP by radiometric assay relative to control
Outline: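 Panel of 327 recombinant human kinases in radiometric activity assays, each screened in duplicate at a single inhibitor concentration; percent activity remaining relative to vehicle control, percent inhibition taken as 100 minus activity remaining.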

[6] = target: Bone morphogenetic protein receptor type-1B (Homo sapiens) (UniProt O00238); test: Inhibition of human recombinant BMPR1B at 500 nM in presence of ATP by radiometric assay relative to control
Outline: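 Part of a radiometric in vitro activity panel of 327 recombinant human kinases. Each kinase was tested in duplicate at one inhibitor concentration. Activity remaining was expressed as a percentage of the vehicle control, and percent inhibition was taken as 100 minus that value.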

[7] = target: Serine/threonine-protein kinase MARK2 (Homo sapiens) (UniProt Q7KZI7); test: Inhibition of human recombinant MARK2 at 500 nM in presence of ATP by radiometric assay relative to control
[8] = target: High affinity nerve growth factor receptor (Homo sapiens) (UniProt P04629); test: Inhibition of human recombinant TRKA at 500 nM related to control ULK1
Homo sapiens = species on record: Homo sapiens; test: Inhibition of human recombinant KHS1 at 15 nM related to control ULK1
[9] = target: Misshapen-like kinase 1 (Homo sapiens) (UniProt Q8N4C8); test: Inhibition of human recombinant MINK at 15 nM in presence of ATP by radiometric assay relative to control
[10] = target: Calcium/calmodulin-dependent protein kinase type II subunit delta (Homo sapiens) (UniProt Q13557); test: Inhibition of human recombinant CaMK2d at 15 nM related to control ULK1
Sequence of Calcium/calmodulin-dependent protein kinase type II subunit delta (Homo sapiens) (Q13557 whole entry): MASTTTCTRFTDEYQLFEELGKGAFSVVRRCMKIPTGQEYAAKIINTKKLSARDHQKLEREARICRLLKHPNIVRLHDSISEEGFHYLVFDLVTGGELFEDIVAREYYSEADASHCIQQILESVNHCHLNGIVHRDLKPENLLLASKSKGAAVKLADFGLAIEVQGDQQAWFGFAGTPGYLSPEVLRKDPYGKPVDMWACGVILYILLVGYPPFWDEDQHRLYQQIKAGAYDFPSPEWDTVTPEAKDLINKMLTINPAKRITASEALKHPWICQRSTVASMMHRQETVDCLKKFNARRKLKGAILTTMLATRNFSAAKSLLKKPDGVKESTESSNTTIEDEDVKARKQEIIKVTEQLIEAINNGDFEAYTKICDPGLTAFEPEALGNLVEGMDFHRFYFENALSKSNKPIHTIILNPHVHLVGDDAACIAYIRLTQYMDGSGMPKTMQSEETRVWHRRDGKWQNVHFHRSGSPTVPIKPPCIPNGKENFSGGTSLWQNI

Sequence of High affinity nerve growth factor receptor (Homo sapiens) (P04629 33-796 limits assumed): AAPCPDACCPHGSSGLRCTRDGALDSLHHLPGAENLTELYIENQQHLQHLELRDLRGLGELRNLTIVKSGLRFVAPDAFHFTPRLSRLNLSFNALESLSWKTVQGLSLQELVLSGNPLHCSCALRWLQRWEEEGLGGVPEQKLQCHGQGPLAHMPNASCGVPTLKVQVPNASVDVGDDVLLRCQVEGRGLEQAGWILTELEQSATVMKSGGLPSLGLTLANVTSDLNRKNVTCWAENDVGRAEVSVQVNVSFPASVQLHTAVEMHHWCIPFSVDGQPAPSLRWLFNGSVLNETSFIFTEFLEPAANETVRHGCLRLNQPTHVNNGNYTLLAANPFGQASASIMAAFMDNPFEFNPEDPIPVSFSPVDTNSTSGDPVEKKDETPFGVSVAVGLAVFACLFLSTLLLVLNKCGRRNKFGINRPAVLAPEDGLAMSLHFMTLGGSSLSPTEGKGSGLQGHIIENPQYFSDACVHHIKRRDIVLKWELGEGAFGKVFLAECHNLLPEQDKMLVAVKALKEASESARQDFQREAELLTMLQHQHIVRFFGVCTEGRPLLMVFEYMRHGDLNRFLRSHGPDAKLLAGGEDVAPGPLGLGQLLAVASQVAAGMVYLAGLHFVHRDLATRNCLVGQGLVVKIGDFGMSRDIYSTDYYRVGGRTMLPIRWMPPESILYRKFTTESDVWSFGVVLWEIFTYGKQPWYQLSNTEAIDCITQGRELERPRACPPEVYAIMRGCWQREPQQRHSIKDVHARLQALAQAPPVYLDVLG
Sequence of RAC-gamma serine/threonine-protein kinase (Homo sapiens) (Q9Y243 whole entry): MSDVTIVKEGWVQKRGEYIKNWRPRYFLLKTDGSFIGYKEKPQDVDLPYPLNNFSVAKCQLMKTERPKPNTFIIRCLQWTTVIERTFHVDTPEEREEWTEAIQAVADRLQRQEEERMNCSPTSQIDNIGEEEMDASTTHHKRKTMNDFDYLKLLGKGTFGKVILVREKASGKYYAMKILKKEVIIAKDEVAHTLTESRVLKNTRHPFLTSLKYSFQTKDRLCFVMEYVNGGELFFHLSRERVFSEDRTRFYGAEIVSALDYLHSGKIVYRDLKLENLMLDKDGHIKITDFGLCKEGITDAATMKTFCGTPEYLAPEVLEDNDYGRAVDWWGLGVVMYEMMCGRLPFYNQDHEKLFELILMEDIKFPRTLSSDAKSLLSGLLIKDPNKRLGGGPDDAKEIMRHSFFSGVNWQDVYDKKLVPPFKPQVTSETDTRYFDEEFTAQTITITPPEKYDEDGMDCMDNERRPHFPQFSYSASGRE
Sequence of Misshapen-like kinase 1 (Homo sapiens) (Q8N4C8 whole entry, looked up): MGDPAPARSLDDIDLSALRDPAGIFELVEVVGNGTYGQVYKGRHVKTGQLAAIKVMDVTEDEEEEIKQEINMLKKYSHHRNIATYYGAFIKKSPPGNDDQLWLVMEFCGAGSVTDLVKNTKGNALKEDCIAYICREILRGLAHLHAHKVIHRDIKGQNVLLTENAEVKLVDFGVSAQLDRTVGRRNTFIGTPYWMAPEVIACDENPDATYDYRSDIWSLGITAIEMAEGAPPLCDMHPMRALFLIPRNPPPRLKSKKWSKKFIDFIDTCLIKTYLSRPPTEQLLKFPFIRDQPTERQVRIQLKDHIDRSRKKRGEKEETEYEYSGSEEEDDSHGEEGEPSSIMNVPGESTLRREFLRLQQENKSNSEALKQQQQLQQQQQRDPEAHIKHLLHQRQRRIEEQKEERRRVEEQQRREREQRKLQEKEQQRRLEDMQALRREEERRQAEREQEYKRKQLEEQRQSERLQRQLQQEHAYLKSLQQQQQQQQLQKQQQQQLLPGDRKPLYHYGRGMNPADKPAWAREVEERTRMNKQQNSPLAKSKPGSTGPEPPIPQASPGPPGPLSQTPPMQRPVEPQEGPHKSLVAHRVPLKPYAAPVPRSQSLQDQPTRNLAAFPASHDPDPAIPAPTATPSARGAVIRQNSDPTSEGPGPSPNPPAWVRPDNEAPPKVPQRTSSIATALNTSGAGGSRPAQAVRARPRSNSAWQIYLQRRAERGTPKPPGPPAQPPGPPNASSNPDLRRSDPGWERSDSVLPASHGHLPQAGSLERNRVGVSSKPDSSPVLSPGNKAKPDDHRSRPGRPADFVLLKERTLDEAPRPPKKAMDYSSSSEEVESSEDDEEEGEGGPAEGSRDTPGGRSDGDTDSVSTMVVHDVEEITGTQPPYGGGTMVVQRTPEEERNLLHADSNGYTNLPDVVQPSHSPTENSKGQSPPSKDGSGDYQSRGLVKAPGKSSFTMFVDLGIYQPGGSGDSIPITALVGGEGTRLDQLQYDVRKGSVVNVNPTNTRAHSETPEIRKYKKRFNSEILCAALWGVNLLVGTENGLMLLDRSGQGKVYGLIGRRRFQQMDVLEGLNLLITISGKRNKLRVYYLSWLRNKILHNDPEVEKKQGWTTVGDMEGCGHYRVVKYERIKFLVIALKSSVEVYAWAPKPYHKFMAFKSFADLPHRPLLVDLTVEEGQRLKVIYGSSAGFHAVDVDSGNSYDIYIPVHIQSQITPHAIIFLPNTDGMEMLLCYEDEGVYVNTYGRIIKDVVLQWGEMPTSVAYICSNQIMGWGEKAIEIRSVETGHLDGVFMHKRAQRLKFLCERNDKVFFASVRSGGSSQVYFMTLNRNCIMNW
Sequence of Bone morphogenetic protein receptor type-1B (Homo sapiens) (O00238 whole entry): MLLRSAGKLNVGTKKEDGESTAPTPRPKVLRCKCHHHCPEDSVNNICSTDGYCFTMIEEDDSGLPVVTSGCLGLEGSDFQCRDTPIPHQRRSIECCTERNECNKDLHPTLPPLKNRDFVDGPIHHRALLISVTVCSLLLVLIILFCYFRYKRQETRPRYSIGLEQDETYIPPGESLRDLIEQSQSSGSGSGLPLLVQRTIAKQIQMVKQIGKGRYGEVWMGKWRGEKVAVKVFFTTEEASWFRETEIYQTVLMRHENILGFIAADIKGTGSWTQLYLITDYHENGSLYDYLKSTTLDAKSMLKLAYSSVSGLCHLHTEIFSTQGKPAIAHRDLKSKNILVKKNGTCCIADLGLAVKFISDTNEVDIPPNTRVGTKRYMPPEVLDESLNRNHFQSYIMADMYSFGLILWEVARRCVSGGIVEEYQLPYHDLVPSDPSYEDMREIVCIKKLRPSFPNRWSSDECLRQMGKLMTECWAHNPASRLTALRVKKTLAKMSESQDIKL
Sequence of Serine/threonine-protein kinase MARK2 (Homo sapiens) (Q7KZI7 whole entry): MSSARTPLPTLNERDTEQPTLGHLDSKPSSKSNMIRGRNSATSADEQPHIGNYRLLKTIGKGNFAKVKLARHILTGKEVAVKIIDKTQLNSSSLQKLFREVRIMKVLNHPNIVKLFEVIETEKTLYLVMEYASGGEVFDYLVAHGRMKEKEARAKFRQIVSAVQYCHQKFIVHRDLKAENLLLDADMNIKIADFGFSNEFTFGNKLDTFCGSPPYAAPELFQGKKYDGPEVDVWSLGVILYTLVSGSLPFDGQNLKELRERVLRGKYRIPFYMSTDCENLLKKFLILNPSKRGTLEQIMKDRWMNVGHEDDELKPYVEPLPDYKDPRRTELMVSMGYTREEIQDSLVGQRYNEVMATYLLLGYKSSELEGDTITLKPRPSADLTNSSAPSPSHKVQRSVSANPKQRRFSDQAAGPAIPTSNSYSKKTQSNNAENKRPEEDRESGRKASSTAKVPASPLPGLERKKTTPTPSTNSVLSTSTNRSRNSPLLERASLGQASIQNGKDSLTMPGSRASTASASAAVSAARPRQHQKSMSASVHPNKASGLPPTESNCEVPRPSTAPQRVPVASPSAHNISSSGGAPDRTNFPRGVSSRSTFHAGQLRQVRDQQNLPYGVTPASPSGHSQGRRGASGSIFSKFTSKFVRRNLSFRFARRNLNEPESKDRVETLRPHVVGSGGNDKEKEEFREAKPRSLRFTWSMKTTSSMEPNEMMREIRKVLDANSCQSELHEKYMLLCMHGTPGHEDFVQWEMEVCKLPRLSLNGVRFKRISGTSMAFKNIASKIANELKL

`O=C(N[C@@H](C1CC1)C(F)(F)F)c1cc(-c2cnn3cc(-c4ccc(F)cc4)cnc23)cs1` showed a fold change (FC) [1] of 0.41, a fold change (FC) [2] of 0 and a fold change (FC) [3] of 0.03. For the same compound, the fold change (FC) [4] was 0.1 and the inhibition [5] was 2%.
Work on `CNC(=O)c1ccccc1Oc1nc(Nc2cc(OC)c(OC)c(OC)c2)ncc1Br` yielded an inhibition [6] of 0%, an inhibition [7] of 50% and a fold change (FC) [8] of 0.7.
In the case of `CC(C)[C@H](NC(=O)c1cc(-c2cnn3cc(-c4ccc(OCCN5CCCCC5)cc4)cnc23)cs1)C(F)(F)F`, the fold change (FC) (Homo sapiens) is reported as 0.16, the inhibition [9] is reported as 4% and the fold change (FC) [10] is reported as 0.23.
